≈ marks a conversion by molar mass, not a printed value.
Legend:
[1] = biological target: T1, C-X-C chemokine receptor type 3 (Homo sapiens, UniProt P49682); experiment: Antagonist activity at human recombinant CXCR3 receptor expressed in CHO-K1 cells assessed as human IP10-induced calcium flux by FLIPR assay; assay type: functional, cell-based
T1 sequence (P49682 whole entry): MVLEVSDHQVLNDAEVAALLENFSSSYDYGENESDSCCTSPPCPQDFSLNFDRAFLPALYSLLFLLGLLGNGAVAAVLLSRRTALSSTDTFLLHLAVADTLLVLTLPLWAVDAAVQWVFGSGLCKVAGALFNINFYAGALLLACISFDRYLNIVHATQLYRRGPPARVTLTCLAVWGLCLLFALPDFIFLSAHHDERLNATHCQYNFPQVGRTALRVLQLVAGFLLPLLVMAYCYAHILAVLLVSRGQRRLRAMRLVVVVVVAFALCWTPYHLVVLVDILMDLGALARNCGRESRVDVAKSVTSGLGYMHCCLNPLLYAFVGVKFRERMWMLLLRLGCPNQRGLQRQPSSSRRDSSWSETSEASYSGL

[2] = biological target: T1, C-X-C chemokine receptor type 3; experiment: Antagonist activity at human recombinant CXCR3 receptor assessed as human IP10-induced calcium mobilization by FLIPR assay; assay type: functional; details: read-out: pA2 (converted)
[3] = biological target: T2, C-X-C chemokine receptor type 3 (Mus musculus, UniProt O88410); experiment: Antagonist activity at mouse recombinant CXCR3 expressed in human U2OS cells; assay type: functional, cell-based
T2 sequence (O88410 whole entry): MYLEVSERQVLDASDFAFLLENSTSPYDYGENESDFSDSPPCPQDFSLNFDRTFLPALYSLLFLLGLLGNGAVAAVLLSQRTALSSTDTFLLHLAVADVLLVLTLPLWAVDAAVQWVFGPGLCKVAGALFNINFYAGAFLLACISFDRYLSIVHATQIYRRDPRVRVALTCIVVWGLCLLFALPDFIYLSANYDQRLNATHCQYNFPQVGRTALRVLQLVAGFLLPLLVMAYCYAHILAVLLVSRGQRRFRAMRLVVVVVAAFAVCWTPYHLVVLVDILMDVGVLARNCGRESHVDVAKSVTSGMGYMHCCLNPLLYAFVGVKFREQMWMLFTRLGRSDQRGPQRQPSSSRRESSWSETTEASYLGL
Summary of the method: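 Human U2OS cells were transiently transduced with a mixture of recombinant BacMam viruses, one expressing murine CXCR3 and one expressing chimeric G-protein Gqi5.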

Cytochrome P450 1A2 = biological target: T3, Cytochrome P450 1A2 (Homo sapiens, UniProt P05177); experiment: Inhibition of CYP1A2; assay type: ADME
T3 sequence (P05177 whole entry): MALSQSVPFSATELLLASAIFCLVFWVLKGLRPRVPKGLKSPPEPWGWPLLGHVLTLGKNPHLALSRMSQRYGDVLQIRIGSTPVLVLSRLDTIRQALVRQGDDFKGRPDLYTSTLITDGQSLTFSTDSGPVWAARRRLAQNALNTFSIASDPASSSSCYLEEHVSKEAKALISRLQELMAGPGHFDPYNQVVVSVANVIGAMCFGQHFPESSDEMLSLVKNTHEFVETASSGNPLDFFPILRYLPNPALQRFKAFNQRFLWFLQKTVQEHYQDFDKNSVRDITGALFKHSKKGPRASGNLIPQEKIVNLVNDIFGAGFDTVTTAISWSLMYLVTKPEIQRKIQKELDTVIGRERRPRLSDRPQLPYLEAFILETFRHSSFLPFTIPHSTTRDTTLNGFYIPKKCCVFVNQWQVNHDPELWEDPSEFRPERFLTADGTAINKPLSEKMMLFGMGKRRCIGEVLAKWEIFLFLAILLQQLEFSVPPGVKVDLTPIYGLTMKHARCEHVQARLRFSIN

Cytochrome P450 3A4 [4] = biological target: T4, Cytochrome P450 3A4 (Homo sapiens, UniProt P08684); experiment: Inhibition of CYP3A4 red; assay type: ADME
Cytochrome P450 3A4 [5] = biological target: T4, Cytochrome P450 3A4; experiment: Inhibition of CYP3A4 green; assay type: ADME
Cytochrome P450 2C9 = Cytochrome P450 2C9 (Homo sapiens, UniProt P11712); experiment: Inhibition of CYP2C9; assay type: ADME
Cytochrome P450 2C19 = Cytochrome P450 2C19 (Homo sapiens, UniProt P33261); experiment: Inhibition of CYP2C19; assay type: ADME
Cytochrome P450 2D6 = Cytochrome P450 2D6 (Homo sapiens, UniProt P10635); experiment: Inhibition of CYP2D6; assay type: ADME
[6] = biological target: Voltage-gated inwardly rectifying potassium channel KCNH2 (Homo sapiens, UniProt Q12809); experiment: Binding affinity to human ERG
[7] = Permeability across artificial membrane; assay type: ADME; details: PAMPA; read-out: permeability
[8] = Aqueous solubility of the compound; assay type: physicochemical; details: buffer
[9] = Clearance in rat at 1.1 mg/kg, iv and 2.0 mg/kg, po; assay type: ADME, organism-based; details: in vivo
Rattus norvegicus = experiment: Half life in rat at 1.1 mg/kg, iv and 2.0 mg/kg, po; assay type: ADME, organism-based; details: in vivo
[10] = Volume of distribution at steady state in rat a 1.1 mg/kg, iv and 2.0 mg/kg, po; assay type: ADME, organism-based; details: in vivo, read-out: Vdss
[11] = Oral bioavailability in rat at 2.0 mg/kg; assay type: ADME, organism-based; details: in vivo

T4 sequence (P08684 whole entry): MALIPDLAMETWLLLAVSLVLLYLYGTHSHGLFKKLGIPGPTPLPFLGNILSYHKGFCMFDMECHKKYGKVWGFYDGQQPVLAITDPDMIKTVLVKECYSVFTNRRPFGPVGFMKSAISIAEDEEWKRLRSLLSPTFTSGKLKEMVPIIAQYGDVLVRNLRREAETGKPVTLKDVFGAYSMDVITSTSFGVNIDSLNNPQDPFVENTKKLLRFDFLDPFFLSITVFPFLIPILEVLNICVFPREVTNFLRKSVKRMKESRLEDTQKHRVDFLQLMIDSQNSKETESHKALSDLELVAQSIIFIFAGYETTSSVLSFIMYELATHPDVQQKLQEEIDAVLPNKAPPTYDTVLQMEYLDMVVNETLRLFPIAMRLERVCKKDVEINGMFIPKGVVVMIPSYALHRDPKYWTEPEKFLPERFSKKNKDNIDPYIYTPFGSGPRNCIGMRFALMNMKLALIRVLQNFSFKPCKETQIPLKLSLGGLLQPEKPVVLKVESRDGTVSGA
Chain of Voltage-gated inwardly rectifying potassium channel KCNH2 (Q12809 whole entry): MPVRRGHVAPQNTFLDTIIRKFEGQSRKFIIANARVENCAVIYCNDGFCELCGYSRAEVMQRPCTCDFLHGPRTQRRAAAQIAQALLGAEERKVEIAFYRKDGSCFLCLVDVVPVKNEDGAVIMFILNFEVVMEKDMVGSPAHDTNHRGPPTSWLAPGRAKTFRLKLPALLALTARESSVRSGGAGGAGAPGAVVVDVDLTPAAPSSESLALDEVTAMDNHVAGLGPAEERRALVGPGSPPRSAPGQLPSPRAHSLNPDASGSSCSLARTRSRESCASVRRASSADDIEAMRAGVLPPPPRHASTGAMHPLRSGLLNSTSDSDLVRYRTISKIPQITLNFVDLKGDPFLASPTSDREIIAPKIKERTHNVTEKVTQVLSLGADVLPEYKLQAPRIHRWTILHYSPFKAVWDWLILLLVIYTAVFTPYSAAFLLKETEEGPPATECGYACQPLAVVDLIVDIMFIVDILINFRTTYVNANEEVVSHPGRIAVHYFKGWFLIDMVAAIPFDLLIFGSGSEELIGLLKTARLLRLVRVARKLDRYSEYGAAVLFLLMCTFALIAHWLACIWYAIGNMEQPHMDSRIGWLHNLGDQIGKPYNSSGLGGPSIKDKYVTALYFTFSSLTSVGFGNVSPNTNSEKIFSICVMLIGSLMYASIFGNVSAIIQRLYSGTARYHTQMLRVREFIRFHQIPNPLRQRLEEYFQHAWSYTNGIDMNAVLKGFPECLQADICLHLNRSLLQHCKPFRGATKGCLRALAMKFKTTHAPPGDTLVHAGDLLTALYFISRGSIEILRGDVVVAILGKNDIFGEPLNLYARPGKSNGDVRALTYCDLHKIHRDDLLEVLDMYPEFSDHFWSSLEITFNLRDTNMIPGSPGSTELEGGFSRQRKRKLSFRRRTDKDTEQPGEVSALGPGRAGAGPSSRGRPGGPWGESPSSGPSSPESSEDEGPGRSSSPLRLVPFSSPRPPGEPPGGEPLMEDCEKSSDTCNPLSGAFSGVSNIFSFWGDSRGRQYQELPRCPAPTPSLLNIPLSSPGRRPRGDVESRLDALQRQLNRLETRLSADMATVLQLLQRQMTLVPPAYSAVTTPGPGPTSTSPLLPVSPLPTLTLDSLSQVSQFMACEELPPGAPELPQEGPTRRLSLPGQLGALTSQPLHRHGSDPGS
Chain of Cytochrome P450 2C9 (P11712 whole entry): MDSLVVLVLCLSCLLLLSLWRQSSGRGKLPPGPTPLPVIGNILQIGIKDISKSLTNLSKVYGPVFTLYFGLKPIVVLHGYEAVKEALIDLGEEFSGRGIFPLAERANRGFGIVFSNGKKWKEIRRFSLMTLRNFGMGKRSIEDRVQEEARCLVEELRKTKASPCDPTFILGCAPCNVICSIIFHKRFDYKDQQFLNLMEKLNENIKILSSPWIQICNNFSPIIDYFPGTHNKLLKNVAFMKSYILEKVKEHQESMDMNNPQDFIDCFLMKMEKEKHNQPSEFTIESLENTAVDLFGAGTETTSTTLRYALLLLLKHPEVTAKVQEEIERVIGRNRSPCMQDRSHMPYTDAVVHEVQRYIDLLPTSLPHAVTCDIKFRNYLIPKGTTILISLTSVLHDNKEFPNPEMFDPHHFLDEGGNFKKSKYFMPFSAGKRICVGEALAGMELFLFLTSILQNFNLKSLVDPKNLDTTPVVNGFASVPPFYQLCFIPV
Chain of Cytochrome P450 2D6 (P10635 whole entry): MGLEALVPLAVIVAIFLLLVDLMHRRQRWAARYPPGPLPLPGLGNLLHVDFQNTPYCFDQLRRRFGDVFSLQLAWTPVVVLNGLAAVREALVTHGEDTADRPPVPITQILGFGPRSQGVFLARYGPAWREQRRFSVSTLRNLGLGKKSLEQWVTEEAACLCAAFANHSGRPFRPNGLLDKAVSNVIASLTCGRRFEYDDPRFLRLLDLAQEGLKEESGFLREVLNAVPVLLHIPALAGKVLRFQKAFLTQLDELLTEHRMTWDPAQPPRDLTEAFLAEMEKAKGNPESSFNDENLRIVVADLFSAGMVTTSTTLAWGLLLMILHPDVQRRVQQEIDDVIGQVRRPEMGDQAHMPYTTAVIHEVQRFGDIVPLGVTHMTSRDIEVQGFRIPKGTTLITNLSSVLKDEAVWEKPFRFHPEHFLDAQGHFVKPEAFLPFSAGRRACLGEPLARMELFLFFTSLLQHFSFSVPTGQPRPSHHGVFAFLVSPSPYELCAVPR
Chain of Cytochrome P450 2C19 (P33261 whole entry): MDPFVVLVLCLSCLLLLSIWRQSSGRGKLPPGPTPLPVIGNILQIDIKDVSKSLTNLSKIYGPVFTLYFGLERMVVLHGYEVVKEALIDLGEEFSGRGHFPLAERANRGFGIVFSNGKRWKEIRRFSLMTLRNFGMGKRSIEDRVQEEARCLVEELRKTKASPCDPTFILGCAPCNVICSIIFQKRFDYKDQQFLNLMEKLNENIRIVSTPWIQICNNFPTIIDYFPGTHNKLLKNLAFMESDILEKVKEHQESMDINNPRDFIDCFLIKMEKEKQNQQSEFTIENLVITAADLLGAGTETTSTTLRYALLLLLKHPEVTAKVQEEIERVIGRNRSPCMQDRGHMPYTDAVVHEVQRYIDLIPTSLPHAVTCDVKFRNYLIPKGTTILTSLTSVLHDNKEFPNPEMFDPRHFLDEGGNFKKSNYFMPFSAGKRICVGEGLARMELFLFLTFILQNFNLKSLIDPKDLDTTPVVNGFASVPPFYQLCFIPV

Row | IC50 [1] | Kb [2] | IC50 [3] | IC50 (Cytochrome P450 1A2) | IC50 (Cytochrome P450 3A4 [4]) | IC50 (Cytochrome P450 3A4 [5]) | IC50 (Cytochrome P450 2C9) | IC50 (Cytochrome P450 2C19) | IC50 (Cytochrome P450 2D6) | Papp [7] | solubility [8] | clearance [9] | t1/2 (Rattus norvegicus) | Vd [10] | bioavailability [11] | Structure (SMILES) | IC50 [6]
1 | 31.6 nM | 20 nM | 200 nM | > 25000 nM | > 25000 nM | 13.6 µM | 4 µM | 4 µM | > 25 µM | – | – | – | – | – | – | C[C@H]1CN(S(=O)(=O)C[C@]23CC[C@H](C[C@@H]2O)C3(C)C)CCN1c1ncc(C(F)(F)F)cc1F | –
2 | 79.4 nM | 25.1 nM | 501 nM | 160 nM | 320 nM | – | – | – | – | 35.2 ×10⁻⁶ cm/s | 4 µg/mL (≈ 8.38 µM) | 108 mL/min/kg | 30 min | 2.2 L/kg | 8% | C[C@H]1CN(S(=O)(=O)C[C@]23CC[C@H](CC2=O)C3(C)C)CCN1c1ncc(C(F)(F)F)cc1F | > 63 µM

— ChEMBL document CHEMBL1139268, “Camphor sulfonamide derivatives as novel, potent and selective CXCR3 antagonists” (Bioorg Med Chem Lett, 2009)
